Source: PubChem
Most compounds without a hit are left out; they make up all but 3.5% or so of the library.
MrgX1 PAM = allosterically activates human MrgX1 receptor signaling | B-score at 10 µM | 310,000 compounds, 0.63% hits | Q96LB2 | MrgX1-HEK293, Fluo-4 calcium flux, FDSS; active compounds read high | AID 588675;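 active means plate-corrected calcium response at least 3 library SD above typical, normal starting fluorescence, not activating the receptor alone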;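 further: compound read alongside a low EC10 to EC30 dose of BAM8-22 agonist; peak minus trough fluorescence over baseline measured at the second addition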
MrgX1 ag = human MrgX1 receptor agonism, primary screen. MrgX1-HEK293 cells, Fluo-4 calcium fluorescence, agonist mode; active compounds read high. 310,000 compounds, 0.44% hits. AID 588627. Q96LB2. B-score at 10 µM;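 active means calcium response B-score plate-corrected fluorescence ratio at least 3 library SD, with starting fluorescence B-score inside 5 SD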
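System – MrgX1-expressing HEK293 cells · Incubation – cells plated overnight, dye loaded 0.5 h 37 °C, 0.5 h room temperature · Technique – kinetic Fluo-4 NW fluorescence of intracellular calcium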
RGS4 block = inhibitors of human RGS4; B-score at 10 µM; HEK293 M3R/RGS4 inducible, Fluo-4 calcium flux; active compounds read high; triggered by carbachol at its EC20; 310,000 compounds, 0.45% hits;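 active means B-score, a plate-corrected calcium signal, over three deviations above library mean, with baseline fluorescence within five deviations of library mean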;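 further: RGS4 expression induced by doxycycline in cells with stable M3 receptor; B-score is computed from the integrated fluorescence ratio over baseline after carbachol; higher B-score means a larger calcium signal and so more RGS4 inhibition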
Target sequence (P49798 whole entry, looked up): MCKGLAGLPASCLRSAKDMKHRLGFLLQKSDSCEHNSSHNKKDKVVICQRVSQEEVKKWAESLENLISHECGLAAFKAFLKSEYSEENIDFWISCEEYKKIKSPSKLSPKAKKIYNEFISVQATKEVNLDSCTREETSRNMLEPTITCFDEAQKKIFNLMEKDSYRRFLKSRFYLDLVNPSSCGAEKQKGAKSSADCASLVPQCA
RGS4 pot = RGS4 potentiation or activation; HEK293 M3R/inducible RGS4, carbachol calcium flux Fluo4; active compounds read low; AID 463111; 310,000 compounds, 0.92% hits; B-score at 10 µM;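 active means B-score of the integrated calcium signal more than 4 SD below the library mean, with starting fluorescence not abnormally high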;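 further: negative B-score means reduced calcium response which marks RGS4 activation or potentiation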
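test system = HEK293 cells with stable M3R and inducible RGS4 | schedule = recording 10 s baseline at 1 Hz, 100 s post-agonist | technique = Fluo4-AM (2 µM) calcium-flux fluorescence, kinetic read | measure = Agonist-evoked peak-minus-minimum fluorescence over baseline, integrated ratio, B score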
MrgX1 antagonist = antagonists of human MrgX1 receptor | Q96LB2 | MRGX1-HEK293 calcium flux, Fluo-4, BAM8-22 antagonism; active compounds read low | B-score at 10 µM | 310,000 compounds, 1.3% hits | AID 588676;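 active means calcium-response B-score plate-corrected more than 3 library SD below zero, starting fluorescence within 5 deviations, no agonist response on first addition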;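 further: peak minus trough fluorescence over baseline after final BAM8-22 challenge near maximal dose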
MrgX1 antag conf = reconfirmed antagonist of human MrgX1 receptor signaling; shares compounds with MrgX1 antagonist; MrgX1-HEK293, BAM8-22 calcium flux, Fluo-4; active compounds read low; remaining BAM8-22 calcium response % of control (active compounds read low), % at 10 µM; 2,300 compounds, 19% hits;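 active means remaining agonist calcium response no higher than 100% minus 3 SD of agonist-only control wells, with starting fluorescence near control levels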;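 further: agonist BAM8-22 given at a near maximal EC90 to ECmax level; peak minus minimum fluorescence divided by baseline after agonist addition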
HEK293 Ca flux = activity in parental HEK293 cells lacking MrgX1 | shares compounds with MrgX1 antagonist | 4,000 compounds, 2% hits | fluorescence ratio F(max-min)/F0 at 10 µM | Fluo-4 calcium fluorescence, FDSS;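 active means duplicate-averaged calcium fluorescence ratio at least three times the standard deviation of buffer wells, a nonspecific response in parental cells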
HEK293 Ca counter = activity in parental HEK293 cells without MrgX1; shares compounds with MrgX1 antagonist; parental HEK293 calcium flux, Fluo-4 fluorescence ratio; active compounds read high; fluorescence ratio F(max-min)/F0 at 10 µM; 4,000 compounds, 0.4% hits; AID 624114;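 active means calcium fluorescence ratio, averaged over duplicates, at least 3 SD of the buffer-well ratio, meaning a nonspecific response in receptor-free cells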;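 further: untransfected parental HEK293 lacking MrgX1 used as counterscreen for MrgX1 allosteric activators; fluorescence change taken during the second addition on a kinetic imager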
HEK293 Ca cntr2 = activity in parental HEK293 cells lacking MrgX1 receptor. shares compounds with MrgX1 antagonist. Fluo-4 calcium fluorescence (FDSS); active compounds read high. fluorescence ratio F(max-min)/F0 at 10 µM. 4,000 compounds, 8.7% hits. AID 624115;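 active means calcium fluorescence ratio at least three times the spread of buffer wells, meaning a non-specific response in parental cells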
Numbers without * were called inactive; i = inactive; x = no result given.

SMILES	MrgX1 PAM	MrgX1 ag	RGS4 block	RGS4 pot	MrgX1 antagonist	MrgX1 antag conf	HEK293 Ca flux	HEK293 Ca counter	HEK293 Ca cntr2
COc1ccc2c(c1)CCCN2C(N)=O	i	i	i	i	-4.9*	i	i	i	i
CCn1c(Cc2ccccc2)nnc1SCC(=O)Nc1ccc(C)cc1	i	i	i	i	i	x	x	x	x
CCOc1ccc(OCC)c(NC(=O)Nc2ccc3c(c2)N(C)C(=O)CS3)c1	i	i	i	i	-6.3*	80%*	i	i	i
N#Cc1c(C(F)(F)F)cc(-c2ccco2)nc1SCc1ccccn1	i	i	i	i	-4.7*	i	i	i	i
O=C(CCNc1ccc(F)c(Cl)c1)c1ccco1	i	i	i	i	i	x	x	x	x
COc1ccccc1NC(=O)COC(=O)Cc1c[nH]c2ccccc12	i	i	i	i	i	x	x	x	x
CN1CCN(c2ccc(-c3ccnn3C(=O)Nc3ccccc3)cc2)CC1	i	i	i	i	-10*	i	i	i	i
O=C(Nc1ccccc1C(=O)N1CCCC1)C1CCN(c2ncccn2)CC1	i	i	i	i	-7.2*	i	i	i	i
COc1ccc(C)cc1N/C(N)=N/c1nc(C)cc(C)n1	i	i	i	i	i	x	x	x	x
CCn1c(SCC(=O)Nc2ccc(C(C)=O)cc2)nc2nc3c(cc2c1=O)CCCC3	i	i	i	i	-5.8*	i	i	i	i
COc1cc2ccccc2cc1C(=O)Nc1nccs1	i	i	i	i	-4.6*	i	i	i	i
CCCOc1ccc(Br)cc1CSC(=N)N	i	i	i	i	-4.6*	i	i	i	i
O=C(CSc1n[nH]c(-c2ccco2)n1)Nc1ccccc1Cl	i	i	i	i	i	x	x	x	x
COc1cccc(C2(O)C(=O)Nc3ccccc32)c1 (configuration not stated)	i	i	i	i	i	x	x	x	x
CCN1CCN(C(=O)c2cnn3c(C(F)F)cc(-c4ccc(C)cc4)nc23)CC1	i	i	i	i	-8.5*	i	i	i	i
Cc1ccc(S(=O)(=O)NCc2cccnc2)cc1C	i	i	i	i	i	x	x	x	x
O=C(c1cnn2c(C(F)F)cc(-c3ccccc3)nc12)N1CCc2ccccc21	i	i	i	i	-4.7*	i	i	i	i
COC(=O)c1ccc(Cn2cnc3c(sc4nc(N5CCOCC5)c5c(c43)CCCC5)c2=O)o1	i	i	i	i	i	x	x	x	x
CN(c1cccc(NC(=O)c2cccc([N+](=O)[O-])c2)c1)S(C)(=O)=O	i	i	i	i	i	x	x	x	x
CCCOC(=O)c1ccc(NC(=O)C(CC)CC)cc1	i	i	i	i	-6.4*	i	i	i	i
CN(CC(=O)NC1CCCCC1)S(=O)(=O)c1ccc2c(c1)c(=O)n(C)c(=O)n2C	i	i	i	i	i	x	x	x	x
